In ChEMBL document CHEMBL1148762, “Lysosome and HER3 (ErbB3) selective anticancer agent kahalalide F: semisynthetic modifications and antifungal lead-exploration studies” (J Med Chem, 2007):
Values after ≈ are worked out from the molar mass of the structure shown. Active and inactive are the calls of the source. The calls are words filed in the database; no cut-off is given here.

Columns and labels:
Aspergillus fumigatus = assay: Antimicrobial activity against Aspergillus fumigatus ATCC 90906; format: functional, organism-based
Cryptococcus neoformans = assay: Antimicrobial activity against Cryptococcus neoformans ATCC 90113; format: functional, organism-based
[1] = test system: Mycobacterium intracellulare; assay: Antimicrobial activity against Mycobacterium intracellular ATCC 23068; format: functional, organism-based
[2] = test system: Mycobacterium tuberculosis; assay: Antibacterial activity against Mycobacterium tuberculosis H37Rv at 16 ug/mL by micro plate alamar blue assay; format: functional
Procedure, shortened: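 M. tuberculosis H37Rv ATCC 27294 grown in BACTEC 12B medium; microplate Alamar blue assay (MABA). Primary screen at a single concentration of 16 µg/mL, read as percent inhibition.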

[3] = test system: Mycobacterium tuberculosis; assay: Antibacterial activity against Mycobacterium tuberculosis H37Rv by micro plate alamar blue assay; format: functional
Candida albicans = assay: Antimicrobial activity against Candida albicans ATCC 90028; format: functional, organism-based
Fusarium oxysporum [4] = assay: Antimicrobial activity against Fusarium oxysporum at 0.3 uM after 48 hrs by microtiter assay; format: functional
Procedure, shortened: (§1)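 96-well microdilution broth assay with conidia (3 × 10^5 conidia/mL, harvested from 7-day PDA cultures and filtered) against F. oxysporum, F. proliferatum and F. solani at 0.3, 3 and 30 µM. Plates were held at 24 ± 1 °C under a 12 h photoperiod. Growth was read at 620 nm at 24, 48 and 72 h and reported as percent inhibition from mean absorbance with standard error.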

Fusarium oxysporum [5] = assay: Antimicrobial activity against Fusarium oxysporum at 30 uM after 72 hrs by microtiter assay; format: functional; procedure, shortened: as §1
Fusarium oxysporum [6] = assay: Antimicrobial activity against Fusarium oxysporum at 0.3 uM after 72 hrs by microtiter assay; format: functional; procedure, shortened: as §1
Fusarium oxysporum [7] = assay: Antimicrobial activity against Fusarium oxysporum at 3 uM after 72 hrs by microtiter assay; format: functional; procedure, shortened: as §1
Fusarium proliferatum [8] = assay: Antimicrobial activity against Fusarium proliferatum at 3 uM after 72 hrs by microtiter assay; format: functional; procedure, shortened: as §1
Fusarium solani [9] = assay: Antimicrobial activity against Fusarium solani at 30 uM after 48 hrs by microtiter assay; format: functional; procedure, shortened: as §1
Fusarium proliferatum [10] = assay: Antimicrobial activity against Fusarium proliferatum at 0.3 uM after 72 hrs by microtiter assay; format: functional; procedure, shortened: as §1
Fusarium solani [11] = assay: Antimicrobial activity against Fusarium solani at 30 uM after 72 hrs by microtiter assay; format: functional; procedure, shortened: as §1
Fusarium proliferatum [12] = assay: Antimicrobial activity against Fusarium proliferatum at 30 uM after 48 hrs by microtiter assay; format: functional; procedure, shortened: as §1
Fusarium solani [13] = assay: Antimicrobial activity against Fusarium solani at 0.3 uM after 72 hrs by microtiter assay; format: functional; procedure, shortened: as §1
Fusarium oxysporum [14] = assay: Antimicrobial activity against Fusarium oxysporum at 3 uM after 48 hrs by microtiter assay; format: functional; procedure, shortened: as §1
Fusarium proliferatum [15] = assay: Antimicrobial activity against Fusarium proliferatum at 0.3 uM after 48 hrs by microtiter assay; format: functional; procedure, shortened: as §1
Fusarium solani [16] = assay: Antimicrobial activity against Fusarium solani at 3 uM after 72 hrs by microtiter assay; format: functional; procedure, shortened: as §1
Fusarium solani [17] = assay: Antimicrobial activity against Fusarium solani at 0.3 uM after 48 hrs by microtiter assay; format: functional; procedure, shortened: as §1
Fusarium proliferatum [18] = assay: Antimicrobial activity against Fusarium proliferatum at 30 uM after 72 hrs by microtiter assay; format: functional; procedure, shortened: as §1
Fusarium proliferatum [19] = assay: Antimicrobial activity against Fusarium proliferatum at 3 uM after 48 hrs by microtiter assay; format: functional; procedure, shortened: as §1
Fusarium solani [20] = assay: Antimicrobial activity against Fusarium solani at 3 uM after 48 hrs by microtiter assay; format: functional; procedure, shortened: as §1
Leishmania donovani = assay: Antiparasitic activity against Leishmania donovani; format: functional, organism-based
Fusarium oxysporum [21] = assay: Antimicrobial activity against Fusarium oxysporum at 30 uM after 48 hrs by microtiter assay; format: functional; procedure, shortened: as §1
Fusarium oxysporum [22] = assay: Fungistatic activity against Fusarium oxysporum at 30 uM after 72 hrs by microtiter plate assay; format: functional, organism-based
Procedure, shortened: (§2)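 Conidia come from 7-day potato dextrose agar cultures, filtered and set photometrically (625 nm) to 3 × 10^5 conidia/mL. They are exposed to compound at 30 µM in 96-well microdilution broth at 24 ± 1 °C under a 12 h photoperiod. After 72 h, 20 µL per well is subcultured on drug-free potato dextrose agar at 28 °C for 3 days. No regrowth is scored fungicidal; regrowth is scored fungistatic.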

Fusarium solani [23] = assay: Fungicidal activity against Fusarium solani at 30 uM after 72 hrs by microtiter assay; format: functional, organism-based
Procedure, shortened: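 After 72 h of microtiter broth exposure at 30 µM, 20 µL from each well was plated onto compound-free potato dextrose agar and incubated 3 days at 28 °C. No regrowth was scored fungicidal; regrowth was scored fungistatic.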

Fusarium proliferatum [24] = assay: Fungistatic activity against Fusarium proliferatum at 30 uM after 72 hrs by microtiter plate assay; format: functional, organism-based; procedure, shortened: as §2

Compound	MFC (Aspergillus fumigatus) [µM]	MIC (Aspergillus fumigatus) [µM]	MFC (Cryptococcus neoformans) [µM]	MIC (Cryptococcus neoformans) [µM]	MBC [1] [µM]	MIC [1] [µM]	inhibition at 16 µg/mL [2] [%]	MIC [3] [µg/mL]	MFC (Candida albicans) [µM]	MIC (Candida albicans) [µM]	other results
C/C=C1\NC(=O)[C@H](Cc2ccccc2)NC(=O)[C@@H](C(C)C)NC(=O)[C@@H]([C@@H](C)CC)NC(=O)[C@H](NC(=O)[C@H](NC(=O)[C@H](CCCN(CCCCCC)CCCCCC)NC(=O)[C@H]2CCCN2C(=O)[C@H](NC(=O)[C@@H](NC(=O)[C@@H](NC(=O)[C@H](NC(=O)CCCC(C)C)C(C)C)[C@@H](C)O)C(C)C)C(C)C)[C@@H](C)CC)[C@@H](C)OC(=O)[C@H](C(C)C)NC1=O	> 20	> 20	> 20	> 20	> 20	> 20	91	9.4 (≈ 5.71 µM)	> 20	> 20	–
CO[C@H]1/C=C/O[C@@]2(C)Oc3c(C)c(O)c4c(O)c(c(/C=N/N5CCN(C)CC5)c(O)c4c3C2=O)NC(=O)/C(C)=C\C=C\[C@H](C)[C@H](O)[C@@H](C)[C@@H](O)[C@@H](C)[C@H](OC(C)=O)[C@@H]1C [RIFAMPIN]	–	–	–	–	–	–	93	0.08 (≈ 0.0972 µM)	–	–	–
C/C=C1\NC(=O)[C@H](Cc2ccccc2)NC(=O)[C@@H](C(C)C)NC(=O)[C@@H]([C@@H](C)CC)NC(=O)[C@H](NC(=O)[C@H](NC(=O)[C@H](CCCNCCCCCC)NC(=O)[C@H]2CCCN2C(=O)[C@H](NC(=O)[C@@H](NC(=O)[C@@H](NC(=O)[C@H](NC(=O)CCCC(C)C)C(C)C)[C@@H](C)O)C(C)C)C(C)C)[C@@H](C)CC)[C@@H](C)OC(=O)[C@H](C(C)C)NC1=O	20 (≈ 31.2 µg/mL)	10 (≈ 15.6 µg/mL)	10 (≈ 15.6 µg/mL)	5 (≈ 7.81 µg/mL)	> 20	> 20	88	> 16	20 (≈ 31.2 µg/mL)	20 (≈ 31.2 µg/mL)	inhibition at 0.3 µM (Fusarium oxysporum [4]): 0%; inhibition at 30 µM (Fusarium oxysporum [5]): 89%; inhibition at 0.3 µM (Fusarium oxysporum [6]): 0%; inhibition at 3 µM (Fusarium oxysporum [7]): 0%; inhibition at 3 µM (Fusarium proliferatum [8]): 0%; inhibition at 30 µM (Fusarium solani [9]): 94.3%; inhibition at 0.3 µM (Fusarium proliferatum [10]): 0%; inhibition at 30 µM (Fusarium solani [11]): 94.7%; inhibition at 30 µM (Fusarium proliferatum [12]): 95.3%; inhibition at 0.3 µM (Fusarium solani [13]): 0%; inhibition at 3 µM (Fusarium oxysporum [14]): 0%; inhibition at 0.3 µM (Fusarium proliferatum [15]): 0%; inhibition at 3 µM (Fusarium solani [16]): 0%; inhibition at 0.3 µM (Fusarium solani [17]): 0%; inhibition at 30 µM (Fusarium proliferatum [18]): 92.8%; inhibition at 3 µM (Fusarium proliferatum [19]): 0%; inhibition at 3 µM (Fusarium solani [20]): 0%; IC90 (Leishmania donovani): 34 µg/mL (≈ 21.8 µM); inhibition at 30 µM (Fusarium oxysporum [21]): 93.6%
C/C=C1\NC(=O)[C@H](Cc2ccccc2)NC(=O)[C@@H](C(C)C)NC(=O)[C@@H]([C@@H](C)CC)NC(=O)[C@H](NC(=O)[C@H](NC(=O)[C@H](CCCNCCCCCC)NC(=O)[C@H]2CCCN2C(=O)[C@@H](NC(=O)[C@H](NC(=O)[C@H](NC(=O)[C@@H](NC(=O)CCCC(C)C)C(C)C)[C@H](C)O)C(C)C)C(C)C)[C@@H](C)CC)[C@@H](C)OC(=O)[C@H](C(C)C)NC1=O	–	–	–	–	–	–	–	–	–	–	Activity (Fusarium oxysporum [22]): Active; Activity (Fusarium solani [23]): Active; Activity (Fusarium proliferatum [24]): Active
